According to ChEMBL document CHEMBL5724801, “EUbOPEN Chemogenomics Library - Multiplex” (2024):
“And” between values parts separate entries of the source, which are not always exact repeats. Equal values may be shown once.

Tested on: HEK-293T
Assay: Multiplex assay against HEK293T
Type: toxicity, cell-based
Settings: human
How it was run: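 Compound was added to live cells that had been stained at seeding with Hoechst33342, BioTracker Green Microtubule Cytoskeleton Dye, MitoTracker Red and Annexin V Alexa Fluor 680, and imaging followed on a CQ1 microscope at 37°C and 5% CO2. CellPathfinder machine-learning gating divided cells into Hoechst high-intensity objects or normal cells, normal cells into healthy, pyknosed or fragmented nuclei, and pyknosed cells into mitotic or apoptotic. Tubulin, mitochondrial-mass and membrane-permeability phenotypes are per cents of healthy-nucleus cells.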

[1] = 12 h, 1 µM, compound concentration 1 uM
[2] = 12 h, 10 µM, compound concentration 10 uM
[3] = 24 h, 1 µM, compound concentration 1 uM
[4] = 24 h, 10 µM, compound concentration 10 uM
[5] = 48 h, 1 µM, compound concentration 1 uM
[6] = 48 h, 10 µM, compound concentration 10 uM

## CN(C)C/C=C/C(=O)Nc1ccc(C(=O)N2CCCC(Nc3ncc(Cl)c(-c4c[nH]c5ccccc45)n3)C2)cc1 (configuration not stated)
[1]
  Population Apoptotic (%): 46% and 63%
  Population Fragmented Nuclei (%): 8% and 6%
  Population Healthy Nuclei (%): 55% and 64%
  Population Hoechst High Intensity Objects (%): 30% and 23%
  Population Membrane Permeable-Phenotype (%): 0%
  Population Mitochondria Different-Phenotype (%): 87% and 89%
  Population Mitotic Cells (%): 53% and 36%
  Population Normal (%): 69% and 76%
  Population Pyknosed Nuclei (%): 35% and 29%
  Population Tubulin-Different-Phenotype (%): 69% and 70%
  Total Cell Count: 227 and 231
[2]
  Population Apoptotic (%): 62% and 77%
  Population Fragmented Nuclei (%): 12% and 7%
  Population Healthy Nuclei (%): 57% and 64%
  Population Hoechst High Intensity Objects (%): 35% and 29%
  Population Membrane Permeable-Phenotype (%): 0%
  Population Mitochondria Different-Phenotype (%): 95%
  Population Mitotic Cells (%): 37% and 22%
  Population Normal (%): 64% and 70%
  Population Pyknosed Nuclei (%): 30% and 28%
  Population Tubulin-Different-Phenotype (%): 79% and 81%
  Total Cell Count: 269 and 181
[3]
  Population Apoptotic (%): 72% and 74%
  Population Fragmented Nuclei (%): 15% and 9%
  Population Healthy Nuclei (%): 62% and 67%
  Population Hoechst High Intensity Objects (%): 27% and 26%
  Population Membrane Permeable-Phenotype (%): 0%
  Population Mitochondria Different-Phenotype (%): 85% and 89%
  Population Mitotic Cells (%): 27% and 25%
  Population Normal (%): 72% and 73%
  Population Pyknosed Nuclei (%): 22% and 23%
  Population Tubulin-Different-Phenotype (%): 74% and 70%
  Total Cell Count: 222 and 207
[4]
  Population Apoptotic (%): 74% and 88%
  Population Fragmented Nuclei (%): 19% and 10%
  Population Healthy Nuclei (%): 55% and 68%
  Population Hoechst High Intensity Objects (%): 49% and 34%
  Population Membrane Permeable-Phenotype (%): 0%
  Population Mitochondria Different-Phenotype (%): 96% and 98%
  Population Mitotic Cells (%): 25% and 11%
  Population Normal (%): 50% and 65%
  Population Pyknosed Nuclei (%): 24% and 20%
  Population Tubulin-Different-Phenotype (%): 52% and 77%
  Total Cell Count: 314 and 197
[5]
  Population Apoptotic (%): 67% and 81%
  Population Fragmented Nuclei (%): 16% and 6%
  Population Healthy Nuclei (%): 59% and 65%
  Population Hoechst High Intensity Objects (%): 30% and 26%
  Population Membrane Permeable-Phenotype (%): 0%
  Population Mitochondria Different-Phenotype (%): 79% and 95%
  Population Mitotic Cells (%): 32% and 18%
  Population Normal (%): 69% and 73%
  Population Pyknosed Nuclei (%): 23% and 27%
  Population Tubulin-Different-Phenotype (%): 71% and 74%
  Total Cell Count: 239 and 184
[6]
  Population Apoptotic (%): 55% and 80%
  Population Fragmented Nuclei (%): 62% and 47%
  Population Healthy Nuclei (%): 14% and 30%
  Population Hoechst High Intensity Objects (%): 67% and 58%
  Population Membrane Permeable-Phenotype (%): 0%
  Population Mitochondria Different-Phenotype (%): 100% and 94%
  Population Mitotic Cells (%): 44% and 20%
  Population Normal (%): 32% and 41%
  Population Pyknosed Nuclei (%): 23% and 21%
  Population Tubulin-Different-Phenotype (%): 23% and 57%
  Total Cell Count: 361 and 277

## CC(/C=C1\SC(=S)N(CCCC(=O)Nc2ccc(C(=O)O)c(O)c2)C1=O)=C\c1ccccc1
[1]
  Population Apoptotic (%): 34% and 50%
  Population Fragmented Nuclei (%): 6%
  Population Healthy Nuclei (%): 81% and 84%
  Population Hoechst High Intensity Objects (%): 6%
  Population Membrane Permeable-Phenotype (%): 0%
  Population Mitochondria Different-Phenotype (%): 41% and 62%
  Population Mitotic Cells (%): 65% and 50%
  Population Normal (%): 93%
  Population Pyknosed Nuclei (%): 11% and 8%
  Population Tubulin-Different-Phenotype (%): 31% and 20%
  Total Cell Count: 422 and 389
[2]
  Population Apoptotic (%): 43% and 51%
  Population Fragmented Nuclei (%): 5%
  Population Healthy Nuclei (%): 76% and 79%
  Population Hoechst High Intensity Objects (%): 7%
  Population Membrane Permeable-Phenotype (%): 0%
  Population Mitochondria Different-Phenotype (%): 45% and 49%
  Population Mitotic Cells (%): 56% and 48%
  Population Normal (%): 92%
  Population Pyknosed Nuclei (%): 18% and 15%
  Population Tubulin-Different-Phenotype (%): 35% and 26%
  Total Cell Count: 313 and 327
[3]
  Population Apoptotic (%): 27% and 31%
  Population Fragmented Nuclei (%): 9% and 7%
  Population Healthy Nuclei (%): 79% and 83%
  Population Hoechst High Intensity Objects (%): 4% and 7%
  Population Membrane Permeable-Phenotype (%): 0%
  Population Mitochondria Different-Phenotype (%): 28% and 52%
  Population Mitotic Cells (%): 72% and 68%
  Population Normal (%): 95% and 92%
  Population Pyknosed Nuclei (%): 10% and 8%
  Population Tubulin-Different-Phenotype (%): 26% and 21%
  Total Cell Count: 604 and 491
[4]
  Population Apoptotic (%): 33% and 39%
  Population Fragmented Nuclei (%): 8%
  Population Healthy Nuclei (%): 75% and 79%
  Population Hoechst High Intensity Objects (%): 5% and 6%
  Population Membrane Permeable-Phenotype (%): 0%
  Population Mitochondria Different-Phenotype (%): 34% and 40%
  Population Mitotic Cells (%): 66% and 60%
  Population Normal (%): 94% and 93%
  Population Pyknosed Nuclei (%): 16% and 12%
  Population Tubulin-Different-Phenotype (%): 31% and 20%
  Total Cell Count: 369 and 422
[5]
  Population Apoptotic (%): 23% and 19%
  Population Fragmented Nuclei (%): 13% and 14%
  Population Healthy Nuclei (%): 79%
  Population Hoechst High Intensity Objects (%): 2% and 5%
  Population Membrane Permeable-Phenotype (%): 1% and 0%
  Population Mitochondria Different-Phenotype (%): 16% and 26%
  Population Mitotic Cells (%): 76% and 80%
  Population Normal (%): 97% and 94%
  Population Pyknosed Nuclei (%): 7% and 6%
  Population Tubulin-Different-Phenotype (%): 14% and 13%
  Total Cell Count: 998 and 673
[6]
  Population Apoptotic (%): 24% and 39%
  Population Fragmented Nuclei (%): 9% and 11%
  Population Healthy Nuclei (%): 79% and 82%
  Population Hoechst High Intensity Objects (%): 3% and 5%
  Population Membrane Permeable-Phenotype (%): 2%
  Population Mitochondria Different-Phenotype (%): 25% and 23%
  Population Mitotic Cells (%): 75% and 60%
  Population Normal (%): 96% and 94%
  Population Pyknosed Nuclei (%): 10% and 6%
  Population Tubulin-Different-Phenotype (%): 22% and 24%
  Total Cell Count: 479 and 555
